Active and inactive are the calls of the source. The rule behind the calls is not given here.
Columns and labels:
[1] = target: T1, Transcriptional enhancer factor TEF-3 (Homo sapiens, UniProt Q15561); test: Inhibition of TEAD4 in HEK293 cells assessed as reduction in ANKRD1 mRNA expression at 1 uM measured after 6 hrs by SYBR green dye based RT-PCR analysis relative to control; assay type: cell-based
Summary of the method: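 HEK293 cells treated with DMSO or compound for 6 h; ANKRD1 mRNA measured by RT-qPCR relative to the DMSO control.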

[2] = target: T1, Transcriptional enhancer factor TEF-3; test: (§1) Binding affinity to N-terminal His6-tagged human TEAD4 (217 to 434 residues) expressed in Escherichia coli BL21-CodonPlus (DE3)-RIPL cells assessed as inhibition of protein-FAM-YAP (50 to 100 residues) interaction preincubated for 10 mins followed by FAM YAP addition and measured after 1 hr by fluorescence assay; conditions: time 70.0 min
Summary of the method: (§2)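 FP competition in PBS pH 7.5: serially diluted compound preincubated 10 min at room temperature with TEAD4 protein, then FAM-YAP50–100 added; shaken 1 h at room temperature, FP read at Ex/Em 485/535 nm. Final FAM/protein: nonacylated hTEAD4 2 nM/5 nM; acylated hTEAD4 3 nM/15 nM. Compound stocks 10 mM in DMSO. IC50 from curve fitting.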

[3] = target: Transcriptional enhancer factor TEF-3 (Mus musculus) (UniProt Q62296); test: Binding affinity to nonacylated mouse TEAD4 assessed as line broadening at Phe408 residue at 0.5 mM by 1H-15N HSQC spectra analysis
Transcriptional enhancer factor TEF-3 (Mus musculus), sequence (Q62296 whole entry): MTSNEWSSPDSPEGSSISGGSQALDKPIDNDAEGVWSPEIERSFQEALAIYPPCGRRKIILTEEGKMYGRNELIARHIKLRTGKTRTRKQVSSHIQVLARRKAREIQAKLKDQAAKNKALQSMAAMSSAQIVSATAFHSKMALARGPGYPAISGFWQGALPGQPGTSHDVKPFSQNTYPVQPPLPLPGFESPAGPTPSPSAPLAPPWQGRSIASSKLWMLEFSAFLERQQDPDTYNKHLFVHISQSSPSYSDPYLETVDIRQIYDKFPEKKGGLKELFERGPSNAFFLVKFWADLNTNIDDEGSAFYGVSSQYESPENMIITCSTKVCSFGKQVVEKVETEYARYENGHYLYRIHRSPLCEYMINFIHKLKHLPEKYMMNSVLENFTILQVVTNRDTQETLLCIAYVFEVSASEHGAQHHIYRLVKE
Summary of the method: (§3)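 1H–15N HSQC of 13C/15N-labeled mTEAD4, deacylated with hydroxylamine; spectra with DMSO or compound (0.5 mM) recorded at 37 °C on a 600 MHz cryoprobe instrument in 20 mM HEPES pH 7.3, 150 mM NaCl, 1 mM DTT; spectra overlaid.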

[4] = target: Transcriptional enhancer factor TEF-3 (Mus musculus) (UniProt Q62296); test: Binding affinity to nonacylated mouse TEAD4 assessed as line broadening at Phe386 residue at 0.5 mM by 1H-15N HSQC spectra analysis; summary of the method: as §3
[5] = target: T1, Transcriptional enhancer factor TEF-3; test: Binding affinity to TEAD4 in human HCT-116 cells assessed as change in melting temperature at 50 uM after 10 mins by […]; assay type: cell-based
Summary of the method: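 CETSA in HCT116 lysates (PBS, 0.04% NP-40, freeze–thaw lysis, 100,000g clearing; 1 mg/mL protein): compound at 50 μM or DMSO for 10 min at room temperature, aliquots heated across a temperature range, recentrifuged 100,000g at 4 °C for 25 min. Soluble TEAD4 detected by immunoblot with anti-TEAD4 antibody; melting temperature from turning point of fitted curves.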

Mus musculus [6] = species: Mus musculus; test: Binding affinity to N-terminal His6/MBP-tagged mouse TEAD4 (209 to 427 residues) Cys360Ala mutant expressed in Escherichia coli BL21-CodonPlus (DE3)-RIPL cells assessed as inhibition of protein-FAM-YAP (50 to 100 residues) interaction preincubated for 10 mins followed by FAM YAP addition and measured after 1 hr by fluorescence assay; conditions: time 70.0 min
Summary of the method: (§4)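 FP competition in PBS pH 7.5 with mTEAD4 Cys360Ser or Cys360Ala mutant: serially diluted compound preincubated 10 min at room temperature with protein, then FAM-YAP50–100 added (final 10 nM FAM / 50 nM protein for each mutant); shaken 1 h at room temperature, FP read at Ex/Em 485/535 nm.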

[7] = target: T1, Transcriptional enhancer factor TEF-3; test: as §1, with “affinity to nonacylated N-terminal His6-tagged” for “affinity to N-terminal His6-tagged”; summary of the method: as §2
Mus musculus [8] = species: Mus musculus; test: Binding affinity to N-terminal His6-tagged mouse TEAD4 Cys360Ser mutant assessed as inhibition of protein-FAM-YAP (50 to 100 residues) interaction preincubated for 10 mins followed by FAM YAP addition and measured after 1 hr by fluorescence assay; conditions: time 70.0 min; summary of the method: as §4
[9] = target: T1, Transcriptional enhancer factor TEF-3; test: Inhibition of CPM binding to N-terminal His6-tagged human TEAD4 (217 to 434 residues) expressed in Escherichia coli BL21-CodonPlus (DE3)-RIPL cells preincubated for 10 mins followed by CPM addition and measured after 1 hr by fluorescence assay; conditions: read-out: IC50(app)
[10] = target: T1, Transcriptional enhancer factor TEF-3; test: Inhibition of CPM binding to N-terminal His6-tagged human TEAD4 (217 to 434 residues) expressed in Escherichia coli BL21-CodonPlus (DE3)-RIPL cells at 12.5 uM preincubated for 10 mins followed by CPM addition and measured after 1 hr by fluorescence assay relative to control; conditions: time 70.0 min
[11] = target: T1, Transcriptional enhancer factor TEF-3; test: Inhibition of FITC-labeled palmitate tracer binding to N-terminal His6-tagged human TEAD4 (217 to 434 residues) expressed in Escherichia coli BL21-CodonPlus (DE3)-RIPL cells preincubated for 10 mins followed by FITC-labeled palmitate tracer addition and measured after 1 hr by fluorescence assay
Summary of the method: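 FP competition in 25 mM HEPES, 150 mM NaCl, pH 6.5: serially diluted compound preincubated 10 min at room temperature with nonacylated hTEAD4, then FITC-palmitate tracer added (final 50 nM protein, 10 nM tracer); shaken 1 h at room temperature, FP at Ex/Em 485/535 nm. Tracer Kd from saturation binding.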

[12] = target: T1, Transcriptional enhancer factor TEF-3; test: Binding affinity to nonacylated N-terminal His6-tagged human TEAD4 (217 to 434 residues) expressed in Escherichia coli BL21-CodonPlus (DE3)-RIPL cells assessed as melting temperature at 80 uM after 10 mins by SYPRO orange dye-based differential scanning fluorimetry method (reference value: 41 degreeC)
[13] = target: T1, Transcriptional enhancer factor TEF-3; test: Binding affinity to nonacylated N-terminal His6-tagged human TEAD4 (217 to 434 residues) expressed in Escherichia coli BL21-CodonPlus (DE3)-RIPL cells at 8 equiv after 1 hr by ESI-MS spectrophotometric analysis
Summary of the method: (§5)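 Whole-protein ESI–MS: 1 μM hTEAD4 incubated 1 h at room temperature with 8 equiv compound in 25 mM HEPES, 150 mM NaCl, pH 6.5; centrifuged, injected via online desalting column to UPLC-MS; masses deconvoluted to detect adducts.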

[14] = target: T1, Transcriptional enhancer factor TEF-3; test: Binding affinity to acylated N-terminal His6-tagged human TEAD4 (217 to 434 residues) expressed in Escherichia coli BL21-CodonPlus (DE3)-RIPL cells assessed as covalent adduct formation at 8 equiv after 1 hr by ESI-MS spectrophotometric analysis; summary of the method: as §5
[15] = target: T1, Transcriptional enhancer factor TEF-3; test: Reversible inhibition of CPM binding to nonacylated N-terminal His6-tagged human TEAD4 (217 to 434 residues) expressed in Escherichia coli BL21-CodonPlus (DE3)-RIPL cells measured after 1 to 24 hrs by fluorescence assay
[16] = target: T1, Transcriptional enhancer factor TEF-3; test: Inhibition of CPM binding to nonacylated N-terminal His6-tagged human TEAD4 (217 to 434 residues) expressed in Escherichia coli BL21-CodonPlus (DE3)-RIPL cells assessed as ratio of Kinact to Ki measured after 1 to 24 hrs by fluorescence assay; conditions: time hrs 1-24
[17] = target: T1, Transcriptional enhancer factor TEF-3; test: Inhibition of FITC-labeled palmitate tracer binding to N-terminal His6-tagged human TEAD4 (217 to 434 residues) expressed in Escherichia coli BL21-CodonPlus (DE3)-RIPL cells assessed as ratio of Kinact to Ki measured after 1 to 24 hrs by fluorescence assay; conditions: time hrs 1-24
[18] = target: Transcriptional enhancer factor TEF-1 (Homo sapiens, UniProt P28347); test: Inhibition of CPM binding to nonacylated N-terminal His6/GST-tagged human TEAD1 (209 to 426 residues) expressed in Escherichia coli BL21-CodonPlus (DE3)-RIPL cells preincubated for 10 mins followed by CPM addition and measured after 1 hr by fluorescence assay
Transcriptional enhancer factor TEF-1, sequence (P28347 whole entry, the tested form may be a part): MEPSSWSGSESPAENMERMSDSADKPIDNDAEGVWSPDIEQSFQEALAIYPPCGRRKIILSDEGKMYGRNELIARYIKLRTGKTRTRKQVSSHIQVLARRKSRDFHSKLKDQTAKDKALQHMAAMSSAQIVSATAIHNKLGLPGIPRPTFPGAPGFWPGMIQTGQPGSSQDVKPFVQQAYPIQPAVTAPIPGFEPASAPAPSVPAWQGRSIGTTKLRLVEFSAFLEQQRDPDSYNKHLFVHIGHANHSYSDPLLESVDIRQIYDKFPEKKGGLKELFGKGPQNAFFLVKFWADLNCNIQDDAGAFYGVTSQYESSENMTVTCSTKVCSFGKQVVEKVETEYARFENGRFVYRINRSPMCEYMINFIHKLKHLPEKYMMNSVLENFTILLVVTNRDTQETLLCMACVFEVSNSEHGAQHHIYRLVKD

T1 sequence (Q15561 whole entry): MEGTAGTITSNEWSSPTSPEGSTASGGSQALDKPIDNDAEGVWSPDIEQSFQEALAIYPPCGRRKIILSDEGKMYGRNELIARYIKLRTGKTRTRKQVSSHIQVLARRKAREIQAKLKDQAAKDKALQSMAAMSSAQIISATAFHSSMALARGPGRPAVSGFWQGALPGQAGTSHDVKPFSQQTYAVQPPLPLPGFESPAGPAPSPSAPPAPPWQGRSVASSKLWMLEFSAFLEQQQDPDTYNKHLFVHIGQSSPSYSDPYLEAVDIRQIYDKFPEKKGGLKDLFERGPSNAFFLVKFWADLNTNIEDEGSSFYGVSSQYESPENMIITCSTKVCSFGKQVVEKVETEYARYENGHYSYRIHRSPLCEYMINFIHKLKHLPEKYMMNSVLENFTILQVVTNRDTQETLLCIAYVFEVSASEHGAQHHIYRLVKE

inhibition [1]: 90%
inhibition [2]: inactive
Activity [3]: Active
Activity [4]: Active
ΔTm [5]: 3.3 °C
IC50 [7]: 70 nM
inhibition (Mus musculus [8]): inactive
IC50 [9]: 2300 nM
inhibition [10]: > 50%
IC50 [11]: 200 nM
Tm [12]: 36 °C
Activity [13]: Active
Activity [14]: inactive
Ki [15]: 2600 nM
Ratio [16]: 8.3
Ratio [17]: 4
IC50 [18]: 2600 nM
SMILES: O=c1cc(CO)oc(C(Nc2ccccc2)c2ccccc2)c1O (stereo not drawn)
inhibition (Mus musculus [6]): inactive
